Data from PMC6689761 (International Journal of Nanomedicine, 2019).
pEC50: −log10 of the molar value. Read-outs that look alike come from different tables or passages of the source.

Legend:
[1] = format: in vivo, Sprague-Dawley rats; details: rat, IM
In short: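 Male Sprague-Dawley rats dosed IM (caudal thigh) at 45, 75 or 100 mg/kg FTC-equivalents. Cells from fresh blood, spleen and lymph nodes isolated, stored in 70% methanol and counted. Triphosphate separated from mono- and diphosphates on QMA cartridges, then dephosphorylated with type XA sweet potato acid phosphatase. Isotope-labelled lamivudine internal standard added after incubation (final 0.5 ng/mL). Mean±SEM, n=3–5.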

[2] = PK and biodistribution in rats after IM injection; format: in vivo, Sprague-Dawley rats; details: rat
[3] = reported value, no reference given; cited from earlier work
HIV-1ADA [4] = experiment: Antiretroviral efficacy in drug-preloaded MDMs; format: cell-based
In short: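 Human monocytes from HIV- and hepatitis-seronegative donors, elutriated and differentiated to MDMs. Cells exposed to 100 µM test drug or nanoformulation for 8 hrs, PBS-washed, then challenged with HIV-1ADA (MOI 0.1) for 18 hrs at times from 0 hr to 15 days after loading. Cultured 10 more days, medium changed every other day. Day-10 medium RT activity and p24 immunocytochemistry on 4% paraformaldehyde-fixed cells; uninfected and infected controls.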

[5] = tested on: human monocyte-derived macrophages (MDMs); experiment: Nanoparticle macrophage uptake and retention; format: cell-based; details: 100 µM
[6] = tested on: human monocyte-derived macrophages (MDMs); experiment: MTT cytotoxicity assay in MDMs; format: cell-based; details: up to 100 µM, 4 days of exposure
In short: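 Monocytes plated at 80,000 cells/well and differentiated to macrophages. Exposed to 10–400 µM test compound or nanoformulation for 4 days. Washed, then MTT (5 mg/mL) added for 45 mins at 37°C. Formazan dissolved in DMSO and absorbance read at 490 nm. Values normalised to untreated cells; at least three biological replicates.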

HIV-1ADA [7] = experiment: EC50 by HIV-1 RT activity in MDMs; format: cell-based; details: HIV-1ADA MOI 0.1, HIV-1 RT activity
In short: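 Human MDMs pretreated 1 hr with 0.01–1000 nM test compound, then exposed to HIV-1ADA at MOI 0.1 for 4 hrs. RT activity measured in collected media. EC50 taken as 50% inhibitory concentration from nonlinear-regression concentration–response fits.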

Aqueous solubility = format: physicochemical; details: water, 24 hrs, room temperature
In short: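 Excess drug mixed in water 24 hrs at room temperature, spun 20,000× g for 10 mins. Supernatant quantified by reversed-phase UPLC on C18 at 1.0 mL/min. Parent run in 95% 20 mM ammonium acetate/5% ACN, pH 3.9, detected at 272 nm. Prodrug run in 90% methanol/10% water, detected at 280 nm. Peak areas compared with 0.05–50 µg/mL standards in methanol.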

Substance: 2`-deoxy-5-fluoro-3`thiacytidine [FTC]
- FTC-TP level in PBMCs ([1]; 45 mg/kg, day 1): 100 fmol/10^6 cells
- FTC-TP level in PBMCs ([1]; 45 mg/kg, day 7): 6 fmol/10^6 cells
- FTC-TP level in PBMCs ([1]; 75 mg/kg, day 1): 133 fmol/10^6 cells
- FTC-TP level in PBMCs ([1]; 75 mg/kg, day 7): 7 fmol/10^6 cells
- FTC-TP level in PBMCs ([1]; 100 mg/kg, day 1): 163 fmol/10^6 cells
- FTC-TP level in PBMCs ([1]; 100 mg/kg, day 7): 8 fmol/10^6 cells
- fold higher PBMC FTC-TP levels compared to NMFTC treatment ([1]; 2 hrs): 2–3 fold
- FTC-TP levels in lymph node cells ([1]; day 1, across doses): 4–7 fmol/10^6 cells
- FTC-TP levels in spleen ([1]; day 1, across doses): 6–13 fmol/10^6 cells
- FTC-TP levels in lymph node cells ([1]; day 7, regardless of dose): 1–2 fmol/10^6 cells
- FTC-TP levels in spleen ([1]; day 7, regardless of dose): 2–3 fmol/10^6 cells
- FTC plasma level ([2]; 45 mg/kg FTC-equivalents, day 1): 25 ng/mL
- FTC level in liver ([2]; 45 mg/kg, day 7): 2.6 ng/g
- FTC level in lymph nodes ([2]; 45 mg/kg, day 7): 17 ng/g
- FTC level in spleen ([2]; 45 mg/kg, day 7): 0 ng/g
- FTC plasma level ([2]; 45 mg/kg, day 7): 0 ng/mL
- FTC plasma level ([2]; 75 mg/kg FTC-equivalents, day 1): 34 ng/mL
- FTC level in liver ([2]; 75 mg/kg, day 7): 14 ng/g
- FTC level in lymph nodes ([2]; 75 mg/kg, day 7): 6 ng/g
- FTC level in spleen ([2]; 75 mg/kg, day 7): 1.6 ng/g
- FTC plasma level ([2]; 75 mg/kg, day 7): 3 ng/mL
- FTC plasma level ([2]; 100 mg/kg FTC-equivalents, day 1): 52 ng/mL
- FTC level in liver ([2]; 100 mg/kg, day 7): 0.6 ng/g
- FTC level in lymph nodes ([2]; 100 mg/kg, day 7): 8 ng/g
- FTC level in spleen ([2]; 100 mg/kg, day 7): 6 ng/g
- FTC plasma level ([2]; 100 mg/kg, day 7): 1.4 ng/mL
- FTC plasma levels compared to NMFTC treatment ([2]; 2 hrs): several fold higher
- IC90 [3]: 0.014 µg/mL
- reported 50% inhibitory concentration (IC50) [3]: 0.008 µg/mL
- inhibition of viral RT activity (HIV-1ADA [4]; MDMs preloaded 100 µM 8 hrs, challenge at 24 hrs): 30%
- HIV-1 p24 antigen staining (HIV-1ADA [4]; by 12 hrs following treatment): HIV-1 p24+ cells were observed
- HIV-1 p24 antigen staining (HIV-1ADA [4]; by day 1): no effect
- HIV-1 RT activity in pre-exposed MDMs (HIV-1ADA [4]; challenge beyond day 1): did not have effect
- highest intracellular FTC-TP concentration ([5]; after 8 hrs): 10 pmol/10^6 cells
- intracellular drug levels ([5]; uptake over 24 hrs): minimal detectable intracellular drug levels
- MDM viability (MTT) [6]: did not affect MDM viability
- pEC50 (HIV-1ADA [7]): 7.10
- aqueous solubility (Aqueous solubility): 134 mg/mL
